The results in this text go back to ChEMBL document CHEMBL4627265, “Optimization of 8-oxoadenines with toll-like-receptor 7 and 8 activity” (Bioorg Med Chem Lett, 2020).

The EC50 is the concentration at which the effect is half-maximal.

What all share (assay type): cell-based
Test [1] addresses T1, Toll-like receptor 8 (Homo sapiens, UniProt Q9NR97).
T1 sequence (Q9NR97 whole entry): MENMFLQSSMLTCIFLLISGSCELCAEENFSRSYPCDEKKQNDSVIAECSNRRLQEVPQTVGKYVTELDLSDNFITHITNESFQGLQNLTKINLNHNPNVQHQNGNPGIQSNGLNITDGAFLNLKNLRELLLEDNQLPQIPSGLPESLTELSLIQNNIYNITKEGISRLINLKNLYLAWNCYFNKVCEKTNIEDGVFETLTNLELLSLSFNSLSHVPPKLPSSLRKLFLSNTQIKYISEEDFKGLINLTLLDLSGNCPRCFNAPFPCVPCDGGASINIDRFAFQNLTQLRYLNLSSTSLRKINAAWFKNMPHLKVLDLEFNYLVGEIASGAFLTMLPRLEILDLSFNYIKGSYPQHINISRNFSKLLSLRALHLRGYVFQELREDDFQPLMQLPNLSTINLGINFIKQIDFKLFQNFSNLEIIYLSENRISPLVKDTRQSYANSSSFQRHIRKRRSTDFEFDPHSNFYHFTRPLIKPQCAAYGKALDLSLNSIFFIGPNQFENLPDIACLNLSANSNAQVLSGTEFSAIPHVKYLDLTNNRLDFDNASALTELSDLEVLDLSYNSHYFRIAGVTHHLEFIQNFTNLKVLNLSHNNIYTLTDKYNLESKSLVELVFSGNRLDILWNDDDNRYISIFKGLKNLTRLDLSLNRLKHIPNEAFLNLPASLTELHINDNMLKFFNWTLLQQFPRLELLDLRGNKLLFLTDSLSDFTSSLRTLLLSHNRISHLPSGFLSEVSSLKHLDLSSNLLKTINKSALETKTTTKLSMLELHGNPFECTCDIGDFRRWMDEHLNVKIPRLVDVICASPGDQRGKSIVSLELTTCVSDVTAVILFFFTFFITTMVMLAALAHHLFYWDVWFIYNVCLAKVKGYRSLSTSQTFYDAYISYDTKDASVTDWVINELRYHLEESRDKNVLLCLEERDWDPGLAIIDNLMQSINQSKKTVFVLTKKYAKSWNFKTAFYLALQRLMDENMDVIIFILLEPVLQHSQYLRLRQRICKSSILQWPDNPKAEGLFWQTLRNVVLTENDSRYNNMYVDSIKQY
The test is described as follows: Agonist activity at human TLR8 expressed in HEK293 cells assessed as induction of NFKappaB activity after 24 hrs by SEAP reporter gene assay. The method, boiled down: (§1)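 HEK293 cells stably transfected with hTLR7 or hTLR8 plus an NFκB-driven SEAP reporter, treated 24 h with compound over a μM range; SEAP secretion read out. EC50 as mean ± SD of three (TLR7) or four (TLR8) independent experiments.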

Test [2] addresses T2, Toll-like receptor 8 (Homo sapiens) (UniProt Q9NR97).
T2 sequence (whole entry): T1 sequence (Q9NR97 whole entry)
The test is described as follows: Agonist activity at TLR8 in human PBMC assessed as induction of myeloid dendritic cell maturation by measuring HLA-DR level at 0.1 uM after 6 hrs by flow cytometry. Put shortly: (§2)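 hPBMCs stimulated 6 h at a single 0.1 μM dose; HLA-DR, MHC-I, CD80 and CD86 on mDCs and pDCs measured by flow cytometry, expressed as fold change versus unstimulated cells. Mean ± SD of three independent experiments in three different donors.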

The target of test [3] is T3, Toll-like receptor 7 (Homo sapiens, UniProt Q9NYK1).
T3 sequence (Q9NYK1 whole entry): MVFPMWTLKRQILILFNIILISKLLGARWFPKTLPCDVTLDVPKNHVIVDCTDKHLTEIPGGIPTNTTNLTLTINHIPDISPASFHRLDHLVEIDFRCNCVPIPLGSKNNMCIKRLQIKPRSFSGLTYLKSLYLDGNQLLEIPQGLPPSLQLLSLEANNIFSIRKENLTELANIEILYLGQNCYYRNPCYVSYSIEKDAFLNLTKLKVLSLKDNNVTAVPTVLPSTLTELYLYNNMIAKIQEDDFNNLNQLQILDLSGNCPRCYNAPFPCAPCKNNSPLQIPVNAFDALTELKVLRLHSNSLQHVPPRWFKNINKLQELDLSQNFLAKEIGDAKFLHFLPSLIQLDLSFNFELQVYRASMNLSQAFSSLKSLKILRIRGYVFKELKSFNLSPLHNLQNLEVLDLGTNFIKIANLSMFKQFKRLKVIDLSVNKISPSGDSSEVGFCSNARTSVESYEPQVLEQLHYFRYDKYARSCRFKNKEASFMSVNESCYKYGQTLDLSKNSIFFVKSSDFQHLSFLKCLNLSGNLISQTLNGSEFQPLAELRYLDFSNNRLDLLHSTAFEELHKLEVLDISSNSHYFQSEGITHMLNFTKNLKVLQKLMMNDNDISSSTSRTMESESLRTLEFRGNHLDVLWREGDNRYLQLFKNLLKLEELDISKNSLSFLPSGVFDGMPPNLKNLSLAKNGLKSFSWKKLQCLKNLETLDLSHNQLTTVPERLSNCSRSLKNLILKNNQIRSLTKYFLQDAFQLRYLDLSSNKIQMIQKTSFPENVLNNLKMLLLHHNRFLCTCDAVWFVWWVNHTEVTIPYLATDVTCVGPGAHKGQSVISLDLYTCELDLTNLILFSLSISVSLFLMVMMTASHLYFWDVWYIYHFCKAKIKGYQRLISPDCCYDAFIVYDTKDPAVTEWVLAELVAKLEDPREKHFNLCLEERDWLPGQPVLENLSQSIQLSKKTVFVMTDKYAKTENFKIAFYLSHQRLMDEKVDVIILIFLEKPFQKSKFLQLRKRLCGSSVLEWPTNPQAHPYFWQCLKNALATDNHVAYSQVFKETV
Put plainly: Agonist activity at human TLR7 expressed in HEK293 cells assessed as induction of NFKappaB activity after 24 hrs by SEAP reporter gene assay. Put shortly: as §1

In test [4] the target is T2, Toll-like receptor 8 (Homo sapiens). Put plainly: Agonist activity at TLR8 in human PBMC assessed as induction of myeloid dendritic cell maturation by measuring CD86 level at 0.1 uM after 6 hrs by flow cytometry. Put shortly:
as §2
In general terms: In flow cytometry, cells or beads pass a laser one at a time.

For test [5] the target is unchanged. The test is described as follows: Agonist activity at TLR8 in human PBMC assessed as TNFalpha level at 10 uM. Put shortly:
(§3)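 TNFα secretion by hPBMCs across a μM dose range; MEC = lowest dose tested inducing cytokine, PC = dose giving highest level, PL = peak level at 10 μM. Data representative of one of three independent donors.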

Test [6] has as its target TLR7 and TLR8 (Homo sapiens) (UniProt Q9NYK1+Q9NR97). The test is described as follows: Agonist activity at TLR7/TLR8 in human PBMC assessed as IFN alpha level. The method, boiled down:
(§4)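 IFNα secretion by hPBMCs across a μM dose range; MEC = lowest dose tested inducing cytokine, PC = dose giving highest level, PL = peak level at 10 μM. Data representative of one of three independent donors.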

In test [7] the target is T4, Toll-like receptor 7 (Homo sapiens) (UniProt Q9NYK1).
T4 sequence (whole entry): T3 sequence (Q9NYK1 whole entry)
Put plainly: Agonist activity at TLR7 in human PBMC assessed as IFNalpha stimulation at 10 uM. The method, boiled down:
as §4

The target of test [8] is T2, Toll-like receptor 8 (Homo sapiens). Put plainly: Agonist activity at TLR8 in human PBMC assessed as TNFalpha level. Put shortly:
as §3

The target is the same in test [9]. Put plainly: Agonist activity at TLR8 in human PBMC assessed as induction of myeloid dendritic cell maturation by measuring increase in CD80 level at 0.1 uM after 6 hrs by flow cytometry relative to control. The method, boiled down:
as §2

For test [10] the target is unchanged. Put plainly: Agonist activity at TLR8 in human PBMC assessed as induction of myeloid dendritic cell maturation by measuring increase in CD86 level at 0.1 uM after 6 hrs by flow cytometry relative to control. Put shortly:
as §2

The target is the same in test [11]. The test is described as follows: Agonist activity at TLR8 in human PBMC assessed as induction of myeloid dendritic cell maturation by measuring increase in MHC-1 level at 0.1 uM after 6 hrs by flow cytometry relative to control. The method, boiled down: as §2
Test [12] deals with T5, Toll-like receptor 9 (Homo sapiens) (UniProt Q9NR96).
T5 sequence (whole entry): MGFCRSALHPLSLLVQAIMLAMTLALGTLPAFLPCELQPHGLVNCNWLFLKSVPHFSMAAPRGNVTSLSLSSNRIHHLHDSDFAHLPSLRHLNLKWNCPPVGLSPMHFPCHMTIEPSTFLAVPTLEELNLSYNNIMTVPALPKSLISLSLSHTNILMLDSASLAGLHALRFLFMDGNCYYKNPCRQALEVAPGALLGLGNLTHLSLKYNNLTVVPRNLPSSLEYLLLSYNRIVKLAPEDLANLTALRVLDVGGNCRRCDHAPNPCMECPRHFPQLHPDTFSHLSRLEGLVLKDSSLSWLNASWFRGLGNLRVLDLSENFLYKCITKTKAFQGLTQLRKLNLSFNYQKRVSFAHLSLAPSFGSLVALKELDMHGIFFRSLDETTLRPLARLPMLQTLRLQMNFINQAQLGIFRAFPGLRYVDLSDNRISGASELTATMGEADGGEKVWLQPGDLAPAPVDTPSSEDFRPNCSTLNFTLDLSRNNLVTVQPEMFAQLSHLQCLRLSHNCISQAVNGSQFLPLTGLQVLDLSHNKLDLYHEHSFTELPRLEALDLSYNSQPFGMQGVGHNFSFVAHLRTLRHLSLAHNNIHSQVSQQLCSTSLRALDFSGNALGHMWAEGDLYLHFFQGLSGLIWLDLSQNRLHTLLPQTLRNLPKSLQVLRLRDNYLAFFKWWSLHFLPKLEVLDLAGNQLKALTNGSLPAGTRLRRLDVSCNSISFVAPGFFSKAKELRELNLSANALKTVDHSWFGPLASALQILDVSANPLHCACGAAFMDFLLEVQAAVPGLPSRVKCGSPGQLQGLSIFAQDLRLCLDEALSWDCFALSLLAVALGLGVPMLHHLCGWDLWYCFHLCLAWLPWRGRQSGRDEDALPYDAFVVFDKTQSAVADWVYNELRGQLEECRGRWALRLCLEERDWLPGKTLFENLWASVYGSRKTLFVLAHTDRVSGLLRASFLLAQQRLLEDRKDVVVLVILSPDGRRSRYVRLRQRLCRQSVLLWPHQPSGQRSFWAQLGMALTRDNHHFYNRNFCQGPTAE
Put plainly: Agonist activity at human TLR9 expressed in HEK293 cells by SEAP reporter gene assay.

The target of test [13] is Toll-like receptor 3 (Homo sapiens) (UniProt O15455). Put plainly: Agonist activity at human TLR3 expressed in HEK293 cells by SEAP reporter gene assay. For orientation: A reporter such as luciferase makes a cellular process visible.
Chain of Toll-like receptor 3 (Homo sapiens) (O15455 whole entry): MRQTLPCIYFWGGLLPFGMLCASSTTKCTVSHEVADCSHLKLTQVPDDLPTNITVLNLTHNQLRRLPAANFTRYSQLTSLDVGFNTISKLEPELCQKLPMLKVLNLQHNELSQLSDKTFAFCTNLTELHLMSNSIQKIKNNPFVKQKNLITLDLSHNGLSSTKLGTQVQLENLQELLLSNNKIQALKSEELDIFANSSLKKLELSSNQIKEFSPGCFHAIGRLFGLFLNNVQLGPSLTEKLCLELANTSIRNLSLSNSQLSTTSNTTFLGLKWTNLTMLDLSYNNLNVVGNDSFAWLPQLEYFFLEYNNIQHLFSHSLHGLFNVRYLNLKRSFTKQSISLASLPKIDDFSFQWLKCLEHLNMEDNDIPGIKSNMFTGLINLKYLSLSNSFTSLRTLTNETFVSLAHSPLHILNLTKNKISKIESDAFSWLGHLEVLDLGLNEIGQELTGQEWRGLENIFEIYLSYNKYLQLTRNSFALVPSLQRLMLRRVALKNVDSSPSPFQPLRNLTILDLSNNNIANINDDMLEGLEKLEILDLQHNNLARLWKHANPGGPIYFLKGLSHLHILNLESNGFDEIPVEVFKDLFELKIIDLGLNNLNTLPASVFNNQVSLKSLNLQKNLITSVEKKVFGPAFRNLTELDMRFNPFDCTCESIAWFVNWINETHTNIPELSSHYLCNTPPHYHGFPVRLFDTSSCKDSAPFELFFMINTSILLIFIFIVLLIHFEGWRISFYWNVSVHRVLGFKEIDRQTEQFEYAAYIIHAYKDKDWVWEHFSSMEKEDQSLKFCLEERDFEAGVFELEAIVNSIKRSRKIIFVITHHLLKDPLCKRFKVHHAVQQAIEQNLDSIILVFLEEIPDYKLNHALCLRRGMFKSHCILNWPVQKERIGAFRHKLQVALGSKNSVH
The target in test [14] is T4, Toll-like receptor 7 (Homo sapiens). Put plainly: Agonist activity at TLR7 in human PBMC assessed as induction of plasmacytoid dendritic cell maturation by measuring CD80 level at 0.1 uM after 6 hrs by flow cytometry. The method, boiled down: as §2
The target is the same in test [15]. Put plainly: Agonist activity at TLR7 in human PBMC assessed as induction of plasmacytoid dendritic cell maturation by measuring HLA-DR level at 0.1 uM after 6 hrs by flow cytometry. The method, boiled down:
as §2

For test [16] the target is unchanged. The test is described as follows: Agonist activity at TLR7 in human PBMC assessed as induction of plasmacytoid dendritic cell maturation by measuring CD86 level at 0.1 uM after 6 hrs by flow cytometry. Put shortly: as §2
For test [17] the target is unchanged. The test is described as follows: Agonist activity at TLR7 in human PBMC assessed as induction of plasmacytoid dendritic cell maturation by measuring MHC-1 level at 0.1 uM after 6 hrs by flow cytometry. The method, boiled down:
as §2

Calls of active or inactive are those of the source. The calls are words filed in the database; no cut-off is given here. Where only a bound is given, the exact number is not on record here.

With `CCC[C@H](C)Oc1nc(N)c2[nH]c(=O)n(CC3CCN(CCO)CC3)c2n1`, the values for the EC50 in test [1] and in [3] were 2140 nM and 4.06 µM, respectively. Also, the outcome in test [2] and in test [4] was inactive. The values for the Activity in [5] and in [7] were 10300 pg/mL and 4750 pg/mL, respectively. Moreover, the ECmax in [6] was 0.08 µM. Moreover, the MEC in test [6] worked out at 0.016 µM; in test [8], 2 µM. Besides, the fold change (FC) in test [9] came out at 1.5.

Consider `CCOCc1nc2c(N)nc3ccccc3c2n1CC(C)(C)O`, for which the fold change (FC) in [10] came out at 1.9; in test [11] it was 1.4. The ECmax in test [6] is 10 µM. The MEC in test [6] is 0.08 µM; in test [8], 2 µM. In [7], the Activity was determined as 1410 pg/mL.

On to `COCCOc1nc(N)c2[nH]c(=O)n(CC3CCNCC3)c2n1`, for which the result in test [12], in test [13], in test [14], in test [15], in [16] and in test [17] was inactive. The EC50 in test [3] was > 500 µM. For the same compound, the Activity in test [7] worked out at 2240 pg/mL.
